Laboratory results taken from article PMC6422976 (Osteoporosis International, 2018).

Assays:
serum calcium = experiment: Serum calcium; format: in vivo, human; details: for Serum-corrected calcium Cmax, mean / Serum-corrected calcium tmax, mean / Serum-corrected calcium AUC0-tlast, geom. mean / Serum-corrected calcium Cmax, geom. mean / Serum-corrected calcium AUC0-tlast, median / Serum-corrected calcium Cmax, median / Serum-corrected calcium tmax, median: single 20 μg/80 μL s.c. injection, healthy women, N = 53; for Serum-corrected calcium Cmax, mean / Serum-corrected calcium tmax, mean: arithmetic mean; for Serum-corrected calcium AUC0-tlast, geom. mean / Serum-corrected calcium Cmax, geom. mean: geometric mean
Summary of the method: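 Serum drawn within 2.5 h before dosing and at 120, 180 and 240 min and 6, 8 and 12 h after a single 20 μg/80 μL s.c. dose. Total calcium measured photometrically via the NM-BAPTA complex under alkaline conditions (LLOQ 0.8 mg/dl). Values albumin-corrected as Ca (mmol/L) + ((40 − ALB (g/L)) × 0.02). AUC0-tlast, Cmax and tmax calculated.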

[1] = Comparative single-dose PK of teriparatide; format: in vivo, human; details: for tlast / Cmax / tmax / AUC0-tlast: single 20 μg/80 μL s.c. dose, N = 51; for tlast: AM ± SD; for Cmax: ELISA; for Cmax / AUC0-tlast: GM (GCV%); for tmax: Median (Minimum, Maximum); for AUC0-tlast: abdomen, PTH(1-34) ELISA
Summary of the method: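 Randomised, double-blind, two-period, two-sequence cross-over in healthy women aged 18–55 y (BMI 18.5–27.0 kg/m2). Single 20 μg/80 μL s.c. abdominal injection of test or reference teriparatide at hour 0, with a 24 h washout. Plasma sampled pre-dose and at 10–240 min. High-sensitivity human PTH(1-34) ELISA. Non-compartmental parameters; ANOVA on ln values; geometric mean test/reference ratios with 94.12% CI (α 0.0294, two-stage design).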

[2] = Safety: treatment emergent adverse events in healthy women; format: in vivo, human; details: single 20 μg s.c.; for TEAE: General disorders and administration site conditions: number of subjects (%)
Summary of the method: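 Healthy women received single 20 μg/80 μL s.c. injections in each cross-over period. Monitoring covered physical examinations, vital signs, ECGs, pulse oximetry, adverse events, injection-site reactions and clinical laboratory tests. Adverse events in the washout were assigned to the preceding treatment. Results were summarised per treatment arm as subject counts; Fisher's exact test.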

[3] = after at least 12 months of treatment, 20 μg daily s.c. doses; cited from earlier work
[4] = RGB-10/reference, two-stage design
[5] = RGB-10/reference, two-stage design, acceptance range 80.00–125.00%
[6] = geometric mean ratio = 100 * (RGB-10/reference)
[7] = geometric least-squares mean from ANOVA, single 20 μg s.c., healthy women

Row | Substance | Serum-corrected calcium Cmax, mean (serum calcium) [mmol/L] | Serum-corrected calcium tmax, mean (serum calcium) [h] | Serum-corrected calcium AUC0-tlast, geom. mean (serum calcium) [mmol·h/L] | Serum-corrected calcium Cmax, geom. mean (serum calcium) [mmol/L] | Serum-corrected calcium AUC0-tlast, median (serum calcium) [mmol·h/L] | Serum-corrected calcium Cmax, median (serum calcium) [mmol/L] | Serum-corrected calcium tmax, median (serum calcium) [h] | tlast ([1]; healthy women) [h] | Cmax ([1]; healthy women) | tmax ([1]; healthy women) | AUC0-tlast ([1]; healthy women) | TEAE: General disorders and administration site conditions [2] | other results
1 | teriparatide [RGB-10] | 2.35 | 5.21 | 27.59 | 2.35 | 27.56 | 2.34 | 6.00 | 2.49 ± 0.729 | 82.4 (40.1%) pg/mL | 0.334 (0.166, 0.585) h | 91.8 (40.9%) pg*h/mL | 13 (24%) | 95% CIs of the GMR of corrected calcium (serum calcium; RGB-10/reference): 99–101%; GMR of serum calcium AUC (serum calcium; RGB-10/reference): 99.93%; GMR of serum calcium Cmax (serum calcium; RGB-10/reference): 99.87%; median difference of serum calcium tmax (serum calcium; RGB-10 versus reference): 0.001; bioequivalence conclusion ([1]; 94.12% CIs of GMRs of AUC0-tlast and Cmax within 80–125%): bioequivalent; 94.12% CI of GMR, AUC0-inf [1, 4]: 83.75–96.33%; 94.12% CI of GMR, t1/2 [1, 4]: 83.28–100.29%; 94.12% CI of GMR, AUC0-tlast [1, 5]: 85.20–98.60%; 94.12% CI of GMR, Cmax [1, 5]: 85.51–99.52%; extent, total extent and peak teriparatide exposure (AUC0-tlast, AUC0-inf, Cmax) lower than for the reference ([1]; based on GMR, plasma): 8 to 10%; GMR% AUC0-inf [1, 6]: 89.82%; GMR% AUC0-tlast [1, 6]: 91.66%; GMR% Cmax [1, 6]: 92.25%; GMR% t1/2 [1, 6]: 91.39%; half-life shorter than for the reference ([1]; in vivo): 9%; mean CL/F higher than for the reference product ([1]; in vivo): approximately 13%; mean Vz/F compared with the reference ([1]; in vivo): similar; serious adverse events (SAEs) [2]: no SAEs observed
2 | teriparatide [Reference, reference compound] | 2.35 | 5.03 | 27.61 | 2.35 | 27.56 | 2.34 | 6.00 | 2.58 ± 0.707 | 89.2 (37.1%) pg/mL | 0.417 (0.167, 0.667) h | 99.0 (35.0%) pg*h/mL | 8 (15%) | patients with anti-teriparatide antibodies [3]: 2.8%; AUC0-inf, geometric LSM [1, 7]: 0.11566 ng·h/mL; AUC0-tlast, geometric LSM [1, 7]: 0.10086 ng·h/mL; Cmax, geometric LSM [1, 7]: 0.09018 ng/mL; t1/2, geometric LSM [1, 7]: 0.72 h
